# Results taken from ChEMBL document CHEMBL1134236, “Anti-MRSA cephems. Part 1: C-3 substituted thiopyridinium derivatives” (Bioorg Med Chem Lett, 2001).
# Tested on: Staphylococcus aureus
# Test: Minimum inhibitory concentration against methicillin-resistant Staphylococcus aureus (MRSA) A27223 in the presence of 50% calf serum.
# Assay type: functional
# Settings: not given
# Outline: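 NCCLS broth MIC in Mueller-Hinton broth with 2% NaCl plus 50% calf serum. Inoculum about 5×10⁵ CFU/mL, incubated at 35 °C for 24 h. Read as the lowest concentration with no visible growth.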
row,Compound,MIC [µg/mL]
1,NCCC[n+]1ccc(SCC2=C(C(=O)O)N3C(=O)[C@@H](NC(=O)CSc4cc(Cl)ccc4Cl)[C@H]3SC2)cc1CCC(=O)O.O=C(O)C(F)(F)F.O=C([O-])C(F)(F)F,2

# Tested on: Enterococcus faecium
# Test: Minimum inhibitory concentration against Enterococcus faecium A24885
# Assay type: functional
# Settings: not given
# Outline: (§1)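 Broth dilution MIC under standard NCCLS-recommended conditions. The MIC was read as the lowest drug concentration giving no visible growth. Where the line states it, 50% calf serum was added.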
row,Compound,MIC [µg/mL]
1,NCCC[n+]1ccc(SCC2=C(C(=O)O)N3C(=O)[C@@H](NC(=O)CSc4cc(Cl)ccc4Cl)[C@H]3SC2)cc1CCC(=O)O.O=C(O)C(F)(F)F.O=C([O-])C(F)(F)F,2

# Tested on: Staphylococcus aureus
# Test: Minimum inhibitory concentration against Staphylococcus aureus / Homo MR A27295
# Assay type: functional
# Settings: not given
# Outline: (§2)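 Broth MIC under NCCLS standard conditions in Mueller-Hinton broth plus 2% NaCl. Inoculum was about 5×10⁵ CFU/mL, incubated at 35 °C for 24 h. The endpoint was the lowest drug concentration inhibiting all visible growth. Where the line states it, 50% calf serum was added.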
row,Compound,MIC [µg/mL]
1,NCCC[n+]1ccc(SCC2=C(C(=O)O)N3C(=O)[C@@H](NC(=O)CSc4cc(Cl)ccc4Cl)[C@H]3SC2)cc1CCC(=O)O.O=C(O)C(F)(F)F.O=C([O-])C(F)(F)F,4

# Tested on: Staphylococcus epidermidis
# Test: Minimum inhibitory concentration against Staphylococcus epidermidis / Imipenem A27368
# Assay type: functional
# Settings: not given
# Outline: as §1
row,Compound,MIC [µg/mL]
1,NCCC[n+]1ccc(SCC2=C(C(=O)O)N3C(=O)[C@@H](NC(=O)CSc4cc(Cl)ccc4Cl)[C@H]3SC2)cc1CCC(=O)O.O=C(O)C(F)(F)F.O=C([O-])C(F)(F)F,0.25

# Tested on: Staphylococcus aureus
# Test: Minimum inhibitory concentration against Staphylococcus aureus / + 50% calf serum A27223
# Assay type: functional
# Settings: not given
# Outline: as §2
row,Compound,MIC [µg/mL]
1,NCCC[n+]1ccc(SCC2=C(C(=O)O)N3C(=O)[C@@H](NC(=O)CSc4cc(Cl)ccc4Cl)[C@H]3SC2)cc1CCC(=O)O.O=C(O)C(F)(F)F.O=C([O-])C(F)(F)F,2

# Tested on: Staphylococcus aureus
# Test: Minimum inhibitory concentration against Staphylococcus aureus / Homo MR A27621
# Assay type: functional
# Settings: not given
# Outline: as §2
row,Compound,MIC [µg/mL]
1,NCCC[n+]1ccc(SCC2=C(C(=O)O)N3C(=O)[C@@H](NC(=O)CSc4cc(Cl)ccc4Cl)[C@H]3SC2)cc1CCC(=O)O.O=C(O)C(F)(F)F.O=C([O-])C(F)(F)F,1

# Tested on: Staphylococcus aureus
# Test: Minimum inhibitory concentration against Staphylococcus aureus A9606 with 50% calf serum
# Assay type: functional
# Settings: not given
# Outline: as §1
row,Compound,MIC [µg/mL]
1,NCCC[n+]1ccc(SCC2=C(C(=O)O)N3C(=O)[C@@H](NC(=O)CSc4cc(Cl)ccc4Cl)[C@H]3SC2)cc1CCC(=O)O.O=C(O)C(F)(F)F.O=C([O-])C(F)(F)F,0.125

# Tested on: Staphylococcus aureus
# Test: Minimum inhibitory concentration against Staphylococcus aureus / Hetero MR A27217
# Assay type: functional
# Settings: not given
# Outline: as §2
row,Compound,MIC [µg/mL]
1,NCCC[n+]1ccc(SCC2=C(C(=O)O)N3C(=O)[C@@H](NC(=O)CSc4cc(Cl)ccc4Cl)[C@H]3SC2)cc1CCC(=O)O.O=C(O)C(F)(F)F.O=C([O-])C(F)(F)F,0.5

# Tested on: Staphylococcus aureus
# Test: Minimum inhibitory concentration against Staphylococcus aureus / Pen.+ A9606
# Assay type: functional
# Settings: not given
# Outline: as §1
row,Compound,MIC [µg/mL]
1,NCCC[n+]1ccc(SCC2=C(C(=O)O)N3C(=O)[C@@H](NC(=O)CSc4cc(Cl)ccc4Cl)[C@H]3SC2)cc1CCC(=O)O.O=C(O)C(F)(F)F.O=C([O-])C(F)(F)F,0.125

# Tested on: Streptococcus pneumoniae
# Test: Minimum inhibitory concentration against penicillin resistant Streptococcus pneumoniae A28272
# Assay type: functional
# Settings: not given
row,Compound,MIC [µg/mL]
1,NCCC[n+]1ccc(SCC2=C(C(=O)O)N3C(=O)[C@@H](NC(=O)CSc4cc(Cl)ccc4Cl)[C@H]3SC2)cc1CCC(=O)O.O=C(O)C(F)(F)F.O=C([O-])C(F)(F)F,0.06

# Tested on: Staphylococcus aureus
# Test: Minimum inhibitory concentration against methicillin-resistant Staphylococcus aureus (MRSA) A27223
# Assay type: functional
# Settings: not given
# Outline: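 Broth microdilution per NCCLS in Mueller-Hinton broth with 2% NaCl. Inoculum about 5×10⁵ CFU/mL, incubated at 35 °C for 24 h. MIC is the lowest drug concentration that inhibits all visible growth.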
row,Compound,MIC [µg/mL]
1,NCCC[n+]1ccc(SCC2=C(C(=O)O)N3C(=O)[C@@H](NC(=O)CSc4cc(Cl)ccc4Cl)[C@H]3SC2)cc1CCC(=O)O.O=C(O)C(F)(F)F.O=C([O-])C(F)(F)F,2

# Tested on: Staphylococcus haemolyticus
# Test: Minimum inhibitory concentration against Staphylococcus haemolyticus A21638
# Assay type: functional
# Settings: not given
# Outline: as §1
row,Compound,MIC [µg/mL]
1,NCCC[n+]1ccc(SCC2=C(C(=O)O)N3C(=O)[C@@H](NC(=O)CSc4cc(Cl)ccc4Cl)[C@H]3SC2)cc1CCC(=O)O.O=C(O)C(F)(F)F.O=C([O-])C(F)(F)F,0.06

# Tested on: Staphylococcus epidermidis
# Test: Minimum inhibitory concentration against Staphylococcus epidermidis A24548
# Assay type: functional
# Settings: not given
# Outline: as §1
row,Compound,MIC [µg/mL]
1,NCCC[n+]1ccc(SCC2=C(C(=O)O)N3C(=O)[C@@H](NC(=O)CSc4cc(Cl)ccc4Cl)[C@H]3SC2)cc1CCC(=O)O.O=C(O)C(F)(F)F.O=C([O-])C(F)(F)F,0.03

# Tested on: Staphylococcus aureus
# Test: Minimum inhibitory concentration against Staphylococcus aureus / Homo MR A27226
# Assay type: functional
# Settings: not given
# Outline: as §2
row,Compound,MIC [µg/mL]
1,NCCC[n+]1ccc(SCC2=C(C(=O)O)N3C(=O)[C@@H](NC(=O)CSc4cc(Cl)ccc4Cl)[C@H]3SC2)cc1CCC(=O)O.O=C(O)C(F)(F)F.O=C([O-])C(F)(F)F,1

# Tested on: Staphylococcus aureus
# Test: Minimum inhibitory concentration against Staphylococcus aureus A27218 with 50% calf serum
# Assay type: functional
# Settings: not given
# Outline: as §2
row,Compound,MIC [µg/mL]
1,NCCC[n+]1ccc(SCC2=C(C(=O)O)N3C(=O)[C@@H](NC(=O)CSc4cc(Cl)ccc4Cl)[C@H]3SC2)cc1CCC(=O)O.O=C(O)C(F)(F)F.O=C([O-])C(F)(F)F,1

# Tested on: Staphylococcus aureus
# Test: Minimum inhibitory concentration against Staphylococcus aureus / Hetero MR A27218
# Assay type: functional
# Settings: not given
# Outline: as §2
row,Compound,MIC [µg/mL]
1,NCCC[n+]1ccc(SCC2=C(C(=O)O)N3C(=O)[C@@H](NC(=O)CSc4cc(Cl)ccc4Cl)[C@H]3SC2)cc1CCC(=O)O.O=C(O)C(F)(F)F.O=C([O-])C(F)(F)F,0.5

# Tested on: Enterococcus faecium
# Test: Minimum inhibitory concentration against Enterococcus faecium Amp. R. Vanco. S A28156
# Assay type: functional
# Settings: not given
# Outline: as §1
row,Compound,MIC [µg/mL]
1,NCCC[n+]1ccc(SCC2=C(C(=O)O)N3C(=O)[C@@H](NC(=O)CSc4cc(Cl)ccc4Cl)[C@H]3SC2)cc1CCC(=O)O.O=C(O)C(F)(F)F.O=C([O-])C(F)(F)F,64

# Tested on: Staphylococcus epidermidis
# Test: Minimum inhibitory concentration against Staphylococcus epidermidis / MR A25783
# Assay type: functional
# Settings: not given
# Outline: as §1
row,Compound,MIC [µg/mL]
1,NCCC[n+]1ccc(SCC2=C(C(=O)O)N3C(=O)[C@@H](NC(=O)CSc4cc(Cl)ccc4Cl)[C@H]3SC2)cc1CCC(=O)O.O=C(O)C(F)(F)F.O=C([O-])C(F)(F)F,0.25

# Tested on: Staphylococcus aureus
# Test: Minimum inhibitory concentration against Staphylococcus aureus / Pen.- A9497
# Assay type: functional
# Settings: not given
# Outline: as §1
row,Compound,MIC [ng/mL]
1,NCCC[n+]1ccc(SCC2=C(C(=O)O)N3C(=O)[C@@H](NC(=O)CSc4cc(Cl)ccc4Cl)[C@H]3SC2)cc1CCC(=O)O.O=C(O)C(F)(F)F.O=C([O-])C(F)(F)F,7

# Tested on: Staphylococcus aureus
# Test: Minimum inhibitory concentration against Staphylococcus aureus A20241 /MS/Pen.
# Assay type: functional
# Settings: not given
# Outline: as §1
row,Compound,MIC [µg/mL]
1,NCCC[n+]1ccc(SCC2=C(C(=O)O)N3C(=O)[C@@H](NC(=O)CSc4cc(Cl)ccc4Cl)[C@H]3SC2)cc1CCC(=O)O.O=C(O)C(F)(F)F.O=C([O-])C(F)(F)F,0.125

# Tested on: Enterococcus faecalis
# Test: Minimum inhibitory concentration against Enterococcus faecalis A20688
# Assay type: functional
# Settings: not given
# Outline: as §1
row,Compound,MIC [µg/mL]
1,NCCC[n+]1ccc(SCC2=C(C(=O)O)N3C(=O)[C@@H](NC(=O)CSc4cc(Cl)ccc4Cl)[C@H]3SC2)cc1CCC(=O)O.O=C(O)C(F)(F)F.O=C([O-])C(F)(F)F,0.5

# Tested on: Streptococcus pneumoniae
# Test: Minimum inhibitory concentration against Streptococcus pneumoniae / Pen.I A27881
# Assay type: functional
# Settings: not given
# Outline: as §1
row,Compound,MIC [ng/mL]
1,NCCC[n+]1ccc(SCC2=C(C(=O)O)N3C(=O)[C@@H](NC(=O)CSc4cc(Cl)ccc4Cl)[C@H]3SC2)cc1CCC(=O)O.O=C(O)C(F)(F)F.O=C([O-])C(F)(F)F,3

# Tested on: Staphylococcus aureus
# Test: Dose required for protective activity against methicillin-resistant Staphylococcus aureus (MRSA) A27223 in mouse following i.m. administration.
# Settings: im, read-out: PD50
row,Compound,ED50 [mg/kg]
1,NCCC[n+]1ccc(SCC2=C(C(=O)O)N3C(=O)[C@@H](NC(=O)CSc4cc(Cl)ccc4Cl)[C@H]3SC2)cc1CCC(=O)O.O=C(O)C(F)(F)F.O=C([O-])C(F)(F)F,2.1

# Tested on: Enterococcus faecalis
# Test: Minimum inhibitory concentration against Enterococcus faecalis A20688 with 50% calf serum
# Assay type: functional
# Settings: not given
# Outline: as §1
row,Compound,MIC [µg/mL]
1,NCCC[n+]1ccc(SCC2=C(C(=O)O)N3C(=O)[C@@H](NC(=O)CSc4cc(Cl)ccc4Cl)[C@H]3SC2)cc1CCC(=O)O.O=C(O)C(F)(F)F.O=C([O-])C(F)(F)F,1

# Tested on: Staphylococcus aureus
# Test: Minimum inhibitory concentration against Staphylococcus aureus / Homo MR A27223
# Assay type: functional
# Settings: not given
# Outline: as §2
row,Compound,MIC [µg/mL]
1,NCCC[n+]1ccc(SCC2=C(C(=O)O)N3C(=O)[C@@H](NC(=O)CSc4cc(Cl)ccc4Cl)[C@H]3SC2)cc1CCC(=O)O.O=C(O)C(F)(F)F.O=C([O-])C(F)(F)F,2

# Tested on: Staphylococcus aureus
# Test: Minimum inhibitory concentration against Staphylococcus aureus / MR. P- A27225
# Assay type: functional
# Settings: not given
# Outline: as §2
row,Compound,MIC [µg/mL]
1,NCCC[n+]1ccc(SCC2=C(C(=O)O)N3C(=O)[C@@H](NC(=O)CSc4cc(Cl)ccc4Cl)[C@H]3SC2)cc1CCC(=O)O.O=C(O)C(F)(F)F.O=C([O-])C(F)(F)F,1

# Tested on: Staphylococcus haemolyticus
# Test: Minimum inhibitory concentration against Staphylococcus haemolyticus / Homo MR A27229
# Assay type: functional
# Settings: not given
# Outline: as §1
row,Compound,MIC [µg/mL]
1,NCCC[n+]1ccc(SCC2=C(C(=O)O)N3C(=O)[C@@H](NC(=O)CSc4cc(Cl)ccc4Cl)[C@H]3SC2)cc1CCC(=O)O.O=C(O)C(F)(F)F.O=C([O-])C(F)(F)F,2

# Tested on: Streptococcus pyogenes
# Test: Minimum inhibitory concentration against Streptococcus pyogenes Todd Hewitt A9604
# Assay type: functional
# Settings: not given
# Outline: as §1
row,Compound,MIC [ng/mL]
1,NCCC[n+]1ccc(SCC2=C(C(=O)O)N3C(=O)[C@@H](NC(=O)CSc4cc(Cl)ccc4Cl)[C@H]3SC2)cc1CCC(=O)O.O=C(O)C(F)(F)F.O=C([O-])C(F)(F)F,3
